Compounds with a hit are over-represented: about 2.7% of the library has one in this group of screens.
PAFAH1B2 FP inh = PAFAH1B2 (human) inhibition; P68402; recombinant PAFAH1B2, FP-rhodamine activity probe, fluorescence polarization; inhibition, % at 3.39 µM; 340,000 tested, 1.2% active;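 active = inhibition above the mean of all tested compounds plus 3 SD, cut at about 24% in these data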;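 note: 0% = enzyme with DMSO and 100% = wells lacking PAFAH1B2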
Target sequence (P68402 whole entry, looked up): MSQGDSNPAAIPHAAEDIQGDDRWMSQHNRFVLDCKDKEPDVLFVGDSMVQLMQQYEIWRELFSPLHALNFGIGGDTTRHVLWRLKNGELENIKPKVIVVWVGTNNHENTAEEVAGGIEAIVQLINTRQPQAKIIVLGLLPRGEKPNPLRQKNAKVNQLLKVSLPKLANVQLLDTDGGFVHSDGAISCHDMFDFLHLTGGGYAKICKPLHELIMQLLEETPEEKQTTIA
PAFAH2 inh = inhibitors of human PAFAH2; inhibition, % at 3.39 µM; 340,000 tested, 0.99% active; recombinant PAFAH2, FP-rhodamine activity probe, fluorescence polarization;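 active = inhibition above the mean over all tested compounds plus 3 SD, cut at about 30% in these data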;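 note: inhibitors block probe labeling of enzyme so polarization drops; 0% = enzyme with DMSO and 100% = wells lacking PAFAH2 protein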
pPAFAH FP inh = inhibitors of human plasma PAF acetylhydrolase (pPAFAH) | Q13093 | recombinant pPAFAH, FP-rhodamine probe fluorescence polarization | inhibition, % at 3.39 µM | 330,000 tested, 1.5% active | AID 463082;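 active = inhibition above the mean inhibition across the screen plus 3 SD, cut at about 25% in these data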;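 note: inhibitors block binding of the rhodamine activity-based probe so polarization drops; 0% = enzyme with DMSO and 100% = wells lacking pPAFAH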
ASAP1 inh = ASAP1 ArfGAP inhibition | ASAP1-stimulated ARF1 GTP hydrolysis, GDP FP detection | 360,000 tested, 0.19% active | Q9ULH1 | inhibition, % at 16.5 µM | AID 624377; in the data active = inhibition above about 25%;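 note: 0% = vehicle with enzyme and substrate and 100% = no enzyme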
ARFGAP1 inhibitor = rat ARFGAP1 inhibition. inhibition, % at 16.5 µM. Arfgap1-stimulated ARF1 GTP hydrolysis, GDP FP detection. 360,000 tested, 0.26% active. AID 651572;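 active = inhibition above a per-plate limit, mean inhibition of low control wells plus 3 SD, cut at about 25% in these data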;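 note: 0% = DMSO wells with enzyme and 100% = wells lacking Arfgap1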
Target sequence (Q62848 1-136 limits assumed): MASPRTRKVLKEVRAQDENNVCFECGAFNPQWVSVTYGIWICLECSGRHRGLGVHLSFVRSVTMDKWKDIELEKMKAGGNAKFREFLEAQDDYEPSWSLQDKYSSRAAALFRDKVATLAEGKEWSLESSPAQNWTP
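Material – truncated rat Arfgap1 GAP domain · Buffer or medium – HEPES-based buffer, pH 7.5 · Reagent – human ARF1(Δ1-17)-GTP substrate · Dosing – 16.5 µM single point, 1.26% DMSO · Schedule – GTP hydrolysis reaction 2 h at 25 °C · Technique – GDP detection by fluorescence polarization · Benchmarks – No-Arfgap1 wells (100%) versus DMSO full-reaction wells (0%) · Repeats – single replicate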
PAFAH1B3 inh = PAFAH1B3 (human) inhibition. Q15102. recombinant PAFAH1B3, FP-rhodamine probe, fluorescence polarization. 340,000 tested, 0.28% active. inhibition, % at 3.39 µM;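 active = inhibition above the screen-wide average of all tested compounds plus 3 SD, cut at about 25% in these data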;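 note: 0% = enzyme with DMSO only and 100% = wells lacking PAFAH1B3 protein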
Target sequence (Q15102 whole entry, looked up): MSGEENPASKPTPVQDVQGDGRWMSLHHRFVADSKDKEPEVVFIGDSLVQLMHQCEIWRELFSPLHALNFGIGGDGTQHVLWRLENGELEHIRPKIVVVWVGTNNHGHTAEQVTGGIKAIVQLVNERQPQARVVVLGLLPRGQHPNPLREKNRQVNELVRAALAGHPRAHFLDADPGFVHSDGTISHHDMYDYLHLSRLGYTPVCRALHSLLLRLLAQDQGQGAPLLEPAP
Numbers without * were called inactive; nt = not tested or not shown.

SMILES | PAFAH1B2 FP inh | PAFAH2 inh | pPAFAH FP inh | ASAP1 inh | ARFGAP1 inhibitor | PAFAH1B3 inh
CC1(C)CC(=O)C=C(C#CC2CC2)C1 | nt | nt | nt | -5 | -5 | nt
Cc1ccc([C@@H]2CC=C(C(=O)O)CN2S(=O)(=O)c2ccc(C)cc2)cc1 | 29* | -3 | 5 | 12 | 6 | 14
CC1(C)CC(NS(=O)(=O)c2ccc(F)cc2)CC(C)(C)N1 | -2 | 6 | 4 | 6 | -2 | 10
CCCn1c(N)c(C(=O)CN(C)CC(=O)Nc2c(C)cc(C)cc2C)c(=O)[nH]c1=O | 7 | 0 | nt | -17 | -4 | 7
COc1cc(OC)cc(C(=O)OCC(=O)NC(C)CCc2ccccc2)c1 (stereo not drawn) | 6 | -2 | 4 | 9 | 4 | -2
N#Cc1ccc(/C=N/NC(=S)Nc2ccc(S(=O)(=O)N3CCOCC3)cc2)cc1 | 1 | 8 | 3 | 14 | -9 | 2
Cc1cc(C(=O)OCC(=O)Nc2ccc(F)cc2F)c(C)o1 | 9 | 45* | 4 | -5 | -8 | 3
CCN=C1NC(c2ccc(Cl)cc2)C(C(=O)OC)=C(C)N1Cc1cccc(C(F)(F)F)c1 (stereo not drawn) | nt | nt | nt | 3 | -2 | nt
CCOc1ccc(N=Cc2ccccc2O)cc1 | 3 | 1 | nt | -10 | 1 | 17
CC(C=NN=C1C(=O)Nc2ccccc21)=Cc1ccccc1 | nt | nt | nt | -6 | -1 | nt
O=S(=O)(c1ccc(Cl)cc1)N1CCC(c2nc3ccccc3[nH]2)CC1 | 27* | 11 | 3 | -2 | 10 | 4
CCOC(=O)NC1(NC(C)C)Oc2ccccc2O1 | 2 | -3 | 9 | 12 | 9 | 3
COC(=O)C1=C(C)N(Cc2ccccc2C(F)(F)F)C(=NCC2CC2)NC1c1cccc(F)c1 (stereo not drawn) | nt | nt | nt | -2 | 17 | nt
CCOC(=O)C1=CCN(S(=O)(=O)c2ccc(Cl)cc2)C1c1cccc(Br)c1 (stereo not drawn) | nt | nt | nt | 1 | -4 | nt
COc1ccc(S(=O)(=O)Nc2cccc3c2O[C@H](CN(C)Cc2ccc(Oc4ccccc4)cc2)[C@@H](C)CN([C@H](C)CO)C3=O)cc1 | -2 | 6 | 26* | 15 | -11 | 4
COC(=O)[C@]12C[C@H](CC(=O)N3CCN(C(=O)c4ccco4)CC3)C(=O)N(CCC3=CCCCC3)C1=C[C@H](C(C)(C)C)O[C@@H]2C | nt | nt | nt | 0 | 5 | nt
Cc1cc([N+](=O)[O-])nn1Cc1ccc(C(=O)N/N=C/c2ccc(O)cc2O)cc1 | 5 | -13 | 29* | 11 | 9 | 15
Cc1cc2c(cc1S(=O)(=O)Nc1ccc(OC(F)(F)F)cc1)OCC(=O)N2 | 14 | 2 | 34* | 7 | 3 | 8
C/C(=N\NC(=O)c1ccc(Br)cc1)C1C(=O)c2ccccc2C1=O | 15 | 16 | 25* | 2 | -10 | 29*
CN(c1cccc(NC(=O)CSc2ccc(Cl)cc2)c1)S(C)(=O)=O | 49* | 10 | 29* | 7 | -5 | -1
O=C(c1ccc(S(=O)(=O)Nc2ccccc2)cc1)N1CCCC(C(F)(F)F)C1 (stereo not drawn) | 1 | 3 | 28* | -6 | -4 | -2
Cc1ccc(/C=N/NS(=O)(=O)c2ccc([N+](=O)[O-])cc2)o1 | 0 | 0 | 3 | 10 | 6 | 6
CN(Cc1ccccc1)C(=O)CSc1cc(=O)n(C)c2ccccc12 | -3 | 7 | 29* | 12 | 4 | 3
O=C(C(=O)N1CCC(CNS(=O)(=O)c2ccc(F)c(F)c2)CC1)c1cc2ccccc2o1 | nt | nt | nt | 2 | 7 | nt
Cc1ccc(NS(=O)(=O)c2ccc(C(=O)N3CCC3)cc2)cc1 | -1 | 2 | 28* | 4 | 6 | 0
SMILES | PAFAH1B2 FP inh | PAFAH2 inh | pPAFAH FP inh | ASAP1 inh | ARFGAP1 inhibitor | PAFAH1B3 inh
O=C(N/N=C/c1c[nH]c2ccccc12)c1ccc(O)c(O)c1 | 25* | 14 | 9 | -5 | 1 | 15
COc1ccc(N(CC(=O)Nc2cc(C)ccc2C)S(=O)(=O)c2ccccc2[N+](=O)[O-])c(OC)c1 | 1 | -6 | 29* | 4 | 1 | 4
CCOc1cc2[nH]c(=O)n(CCCC(=O)NCc3ccc(OC)cc3)c(=O)c2cc1OCC | 32* | 2 | 3 | -2 | 4 | 4
CN(C)S(=O)(=O)c1cccc(NC(=S)NNC(=O)c2cc3ccccc3cc2O)c1 | 8 | 15 | 28* | 17 | 0 | 7
CCCCOc1ccc(S(=O)(=O)Nc2ccc(NC(C)=O)cc2)cc1 | 5 | 0 | 12 | 0 | -8 | 4
O=C(COC(=O)c1cccs1)c1ccccc1 | 4 | 34* | 9 | -2 | 3 | 14
CN(C)P(=O)(Nc1cccc2ccccc12)Nc1cccc2ccccc12 | -1 | -11 | -1 | 4 | 2 | 7
O=C(O)Cc1ccc2c(c1)N(S(=O)(=O)c1cccc(C(F)(F)F)c1)CC(C(=O)O)O2 (stereo not drawn) | 27* | 2 | -2 | 0 | 5 | -5
O=C(COC(=O)/C=C/c1ccc([N+](=O)[O-])cc1)NCc1ccco1 | 2 | 13 | 6 | 6 | 10 | 9
Cc1cc(N=Nc2ccc(C)c(N=Nc3cc(C)c(N)cc3N)c2)c(N)cc1N | 4 | 2 | 18 | 16 | 25* | 21
Nc1[nH]c(C(=O)c2ccccc2)c(-c2ccc3ccccc3c2)c1C(=O)NCc1ccc(F)cc1 | nt | nt | nt | -6 | 4 | nt
Cc1ccc(S(=O)(=O)N2CCC(C(=O)OCCOc3ccccc3)CC2)cc1C | 4 | 9 | 28* | 19 | 6 | 11
CCCCN(C)C(=O)c1sc(=O)n(Cc2c(C)cccc2C)c1C | nt | nt | nt | 0 | -7 | nt
COCCCNC(=O)COC(=O)c1ccc(-c2nc3ccccc3s2)s1 | 5 | -1 | 28* | -5 | 18 | 7
Cc1ccc(NS(=O)(=O)c2ccc(C(=O)NCC(c3ccco3)N3CCCCC3)cc2)cc1 (stereo not drawn) | 4 | 1 | 30* | -10 | 5 | 3
CC1CCN(S(=O)(=O)c2ccc(NC(=O)CN3CCCCCC3)cc2)CC1 | 30* | -3 | 8 | -4 | -2 | 2
CC1CC(NS(=O)(=O)c2cccs2)CC(C)(C)C1 (stereo not drawn) | 29* | 8 | -3 | 12 | 6 | 15
Cc1ccccc1N1CCN(C(=O)c2cc(C3CC3)nn2-c2ccccc2)CC1 | 3 | -2 | 10 | -3 | -2 | -1
O=S1(=O)N[C@@H](Cc2ccccc2)COc2cccc(N3CCCC3)c21 | nt | nt | nt | 3 | 19 | nt
Cc1c(C(=O)O)cccc1-n1c(C)cc(/C=C(/C#N)C(=O)NCc2ccccc2)c1C | nt | nt | 29* | 0 | -5 | nt
CCOC(=O)[C@]12CCC=C1N(Cc1ccc3c(c1)OCO3)C(=O)[C@H](CC(=O)NCCCOC)C2 | nt | nt | nt | -5 | 8 | nt
CN(CC(=O)Nc1ccc(Cl)c(Cl)c1)C(=O)C12CC3CC(CC(C3)C1)C2 | 26* | -10 | 1 | 14 | 2 | 6
O=C(CCC1CCCN(C(=O)Cc2cccc(F)c2)C1)N1CCN(c2ccccn2)CC1 (stereo not drawn) | -2 | 7 | 6 | -1 | -5 | 4
CN(Cc1ccccc1)C(=O)COC(=O)c1ccc2c(c1)OCO2 | 4 | 16 | 26* | 0 | 0 | -6
CCOc1ccccc1NC(=O)Cn1c(=O)n(-c2ccc(OC)cc2OC)c(=O)c2c(C)c(C(=O)N(CC)CC)sc21 | 4 | 0 | -3 | 10 | -5 | -4

Screens from PubChem BioAssay.
